Experimental data published in ChEMBL document CHEMBL3272270, “Potential antitumor agents. 23. 4'-(9-Acridinylamino)alkanesulfonanilide congeners bearing hydrophilic functionality” (J Med Chem, 1977).

Assays:
[1] = Retardation factor, Rm of the compound by reversed phase partition chromatography; type: physicochemical
Mus musculus = assay: Toxicity in sc implanted mouse L1210 cells allografted C3H/DBA2 F1 hybrid hybrid mouse assessed as optimum dose required to increase life span treated ip after 24 hrs after tumor inoculation and continued for 5 days; type: organism-based; settings: in vivo
Summary of the method: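 10^5 L1210 cells implanted sc above the right axilla in 18.5-22.5-g C3H/DBA2 F1 hybrid mice. Ip dosing (0.2 mL per dose) ran daily for 5 days from 24 h. Dilution series at 0.18 log intervals, with the median dose set at the earlier ip L1210 optimum. Six mice per dose, one control group per six test groups. Tests were repeated until the highest dose was toxic and the lowest clearly suboptimal.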

L1210 [2] = assay: Antileukemic activity against ip implanted mouse L1210 cells in C3H/DBA2 F1 hybrid hybrid mouse assessed as increase life span treated ip after 24 hrs after tumor inoculation and continued for 5 days; type: functional
Summary of the method: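 10^5 L1210 cells implanted ip in 18.5-22.5-g C3H/DBA2 F1 hybrid mice. Drug given ip from 24 h after inoculation, continuing for 5 days, each dose in 0.2 mL. Dose levels spaced at 0.18 log intervals, six mice per dose, one control group per six test groups. Read-out is life extension; 50-day survivors counted as cures.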

L1210 [3] = assay: Antileukemic activity against sc implanted mouse L1210 cells in C3H/DBA2 F1 hybrid hybrid mouse assessed as increase life span treated ip after 24 hrs after tumor inoculation and continued for 5 days; type: functional
Summary of the method: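 10^5 L1210 cells implanted sc above the right axilla in 18.5-22.5-g C3H/DBA2 F1 hybrid mice. Drug given ip (0.2 mL) from 24 h for 5 days. Dilution series at 0.18 log intervals, centred on the optimum ip L1210 dose. Top dose had to show toxicity and lowest dose had to be suboptimal, otherwise the test was repeated. Read-out is life extension.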

[4] = Half life in mouse L1210 cells allografted C3H/DBA2 F1 hybrid hybrid mouse

Compound	Rm [1]	Activity (Mus musculus)	ILS (L1210 [2])	ILS (L1210 [3])	half-life [4]
O=[N+]([O-])c1ccc2c(Nc3ccc(N4CCNCC4)cc3)c3ccccc3nc2c1	-0.81	15 mg/kg	>25%		
CNC(=O)Nc1ccc(Nc2c3ccccc3nc3ccccc23)cc1	0.25	60 mg/kg	112%	>25%	
Nc1ccc(Nc2c3ccccc3nc3ccccc23)cc1					12 min
COc1cc(NS(C)(=O)=O)ccc1Nc1c2ccccc2nc2c(C(N)=O)cccc12.Cl	-0.27	25 mg/kg	140%	36%	
CNC(=O)c1cccc2c(Nc3ccc(NS(C)(=O)=O)cc3OC)c3ccccc3nc12.Cl	0.06	8.3 mg/kg	166%	59%	
COc1cc(NS(C)(=O)=O)ccc1Nc1c2ccccc2nc2c(C(=O)N(C)C)cccc12.Cl	0.09	15 mg/kg	84%	61%	
COc1cc(NS(C)(=O)=O)ccc1Nc1c2ccccc2nc2c(C(=O)NCC(N)=O)cccc12.Cl	-0.54	62 mg/kg	105%	41%	
COc1cc(NS(C)(=O)=O)ccc1Nc1c2ccccc2nc2c(C(=O)NCC(O)CO)cccc12.Cl (configuration not stated)	-0.36	92 mg/kg	72%		
Br.CS(=O)(=O)N(CC(O)CO)c1ccc(Nc2c3ccccc3nc3ccccc23)cc1 (configuration not stated)	-0.03	65 mg/kg	>25%		
COc1ccc(Nc2c3ccccc3nc3cc([N+](=O)[O-])ccc23)cc1.Cl	0.49	90 mg/kg	33%		
COc1ccc(Nc2c3ccccc3nc3cc(N)ccc23)cc1.Cl	0.31	15 mg/kg	66%		
Br.CN1CCN(c2ccc(Nc3c4ccccc4nc4cc([N+](=O)[O-])ccc34)cc2)CC1	-0.78	60 mg/kg	>25%		
Br.c1ccc2c(Nc3ccc(N4CCNCC4)cc3)c3ccccc3nc2c1	-0.8	15 mg/kg	>25%		
Br.CN1CCN(c2ccc(Nc3c4ccccc4nc4ccccc34)cc2)CC1	-0.68	50 mg/kg	>25%		
CC(=O)N1CCN(c2ccc(Nc3c4ccccc4nc4ccccc34)cc2)CC1.Cl	0.23	75 mg/kg	81%		
CS(=O)(=O)N1CCN(c2ccc(Nc3c4ccccc4nc4ccccc34)cc2)CC1.Cl	0.21	200 mg/kg	69%		
Cl.NC(=O)N1CCN(c2ccc(Nc3c4ccccc4nc4ccccc34)cc2)CC1	-0.11	37 mg/kg	78%		
CCOC(=O)NNc1ccc(Nc2c3ccccc3nc3ccccc23)cc1.Cl	0.41	25 mg/kg	67%		
CNC(=O)Nc1ccc(Nc2c3ccccc3nc3ccccc23)c(OC)c1.Cl	0.51	50 mg/kg	72%		
CCOC(=O)N1CCN(C(=O)Nc2ccc(Nc3c4ccccc4nc4ccccc34)cc2)CC1.Cl	0.59	50 mg/kg	29%		
COC(=O)NNC(=O)Nc1ccc(Nc2c3ccccc3nc3ccccc23)cc1.Cl	-0.04	> 500 mg/kg	67%		
Cl.O=C(Nc1ccc(Nc2c3ccccc3nc3ccccc23)cc1)OCC(O)CO (configuration not stated)	-0.06	25 mg/kg	63%	>25%	
CC(=O)NCCS(=O)(=O)Nc1ccc(Nc2c3ccccc3nc3ccccc23)cc1.Cl	-0.06	50 mg/kg	94%	>25%	
COC(=O)NCCS(=O)(=O)Nc1ccc(Nc2c3ccccc3nc3ccccc23)cc1.Cl	0.24	> 500 mg/kg	67%		

Compound	Rm [1]	Activity (Mus musculus)	ILS (L1210 [2])	ILS (L1210 [3])	half-life [4]
CS(=O)(=O)NCCS(=O)(=O)Nc1ccc(Nc2c3ccccc3nc3ccccc23)cc1.Cl	-0.14	110 mg/kg	33%		
Cl.NC(=O)NCCS(=O)(=O)Nc1ccc(Nc2c3ccccc3nc3ccccc23)cc1	-0.21	200 mg/kg	53%	>25%	
Cl.O=C1CNC(=O)N1CCS(=O)(=O)Nc1ccc(Nc2c3ccccc3nc3ccccc23)cc1	-0.19	160 mg/kg	51%	>25%	
CC(=O)N(C)CCS(=O)(=O)Nc1ccc(Nc2c3ccccc3nc3ccccc23)cc1.Cl	0.05	200 mg/kg	54%		
CC(=O)NCCCS(=O)(=O)Nc1ccc(Nc2c3ccccc3nc3ccccc23)cc1.Cl	-0.01	> 500 mg/kg	26%		
Cl.O=C1CCS(=O)(=O)N1c1ccc(Nc2c3ccccc3nc3ccccc23)cc1	0.13	200 mg/kg	33%		
Cl.O=C(O)CCS(=O)(=O)Nc1ccc(Nc2c3ccccc3nc3ccccc23)cc1	0.1	350 mg/kg	>25%		
COC(=O)CCS(=O)(=O)Nc1ccc(Nc2c3ccccc3nc3ccccc23)cc1.Cl	0.57	> 500 mg/kg		>25%	
Cl.NC(=O)CCS(=O)(=O)Nc1ccc(Nc2c3ccccc3nc3ccccc23)cc1	-0.34	> 500 mg/kg	67%		
CN(C)C(=O)CCS(=O)(=O)Nc1ccc(Nc2c3ccccc3nc3ccccc23)cc1.Cl	0.17	150 mg/kg	63%		
CC(CS(=O)(=O)Nc1ccc(Nc2c3ccccc3nc3ccccc23)cc1)C(N)=O.Cl (configuration not stated)	-0.11	50 mg/kg	>25%		
COCCS(=O)(=O)Nc1ccc(Nc2c3ccccc3nc3ccccc23)cc1.Cl	0.21	280 mg/kg	79%	25%	
COc1cc(NS(C)(=O)=O)ccc1Nc1c2ccccc2nc2c(C(=O)N[C@H]3[C@@H](OC)O[C@H](COC(C)=O)[C@@H](OC(C)=O)[C@@H]3OC(C)=O)cccc12.Cl	0.62	> 400 mg/kg	>25%		
COc1cc(NS(C)(=O)=O)ccc1Nc1c2ccccc2nc2c(C(=O)N[C@H]3[C@@H](OC)O[C@H](CO)[C@@H](O)[C@@H]3O)cccc12.Cl	-0.57	180 mg/kg	100%	49%	
CCCS(=O)(=O)Nc1ccc(Nc2c3ccccc3nc3c(C(=O)N[C@H]4[C@@H](OC)O[C@H](CO)[C@@H](O)[C@@H]4O)cccc23)c(OC)c1.Cl	-0.1	400 mg/kg	180%	51%	
Br.COc1cc(NS(C)(=O)=O)ccc1Nc1c2ccccc2nc2c(CCC(N)=O)cccc12	-0.17	15 mg/kg	94%	30%	
Br.COc1cc(NS(C)(=O)=O)ccc1Nc1c2ccccc2nc2cc(CCC(N)=O)ccc12	-0.25	125 mg/kg	58%		
COc1cc(NS(C)(=O)=O)ccc1Nc1c2ccccc2nc2c(OCCO)cccc12.Cl	0.09	5 mg/kg	112%	28%	
COc1cc(NS(C)(=O)=O)ccc1Nc1c2ccccc2nc2c(OCC(O)CO)cccc12.Cl (configuration not stated)	-0.09	17 mg/kg	123%	43%	
Cc1cc(NS(C)(=O)=O)ccc1Nc1c2ccccc2nc2c(OCC(O)CO)cccc12.Cl (configuration not stated)	-0.03	100 mg/kg	110%	41%	
COc1cc(NS(C)(=O)=O)ccc1Nc1c2ccc(I)cc2nc2c(OCC(O)CO)cccc12.Cl (configuration not stated)	0.06	62 mg/kg		>25%	
CS(=O)(=O)Nc1ccc(Nc2c3ccccc3nc3ccccc23)cc1	0	45 mg/kg	107%	28%	
COc1cc(NS(C)(=O)=O)ccc1Nc1c2ccccc2nc2ccccc12 [AMSACRINE]	0.18	6.7 mg/kg	114%	27%	
